Where “and” joins values, the source holds several entries; their conditions need not be identical. Identical values can stand only once.
Legend:
[1] = target: T1, Estrogen receptor (Mus musculus) (UniProt O08537+P19785); assay: Percentage inhibition of uterotrophic effects of estradiol in vivo following 100 ug i.p.; type: functional, organism-based; details: in the assay text read “s.c.” for “i.p.”
Summary of the method: (§1)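 Antiuterotrophic test in immature female Swiss mice, 21-23 days old, 8-12 g. Each animal received 100 μg compound s.c. in propylene glycol-0.9% saline (1:1) daily for 3 days, with 1 μg E2 given at a separate site. Controls got E2 plus vehicle. Uterine weights were taken 24 h after the last dose. Activity computed as 100 × (W_ET − W_C)/(W_E − W_C).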

[2] = target: T1, Estrogen receptor (Mus musculus); assay: In vivo anti-uterotrophic activity in mice following 1 ug estradiol i.p.; type: functional, organism-based; details: in the assay text read “s.c.” for “i.p.”; summary of the method: as §1
[3] = target: T1, Estrogen receptor (Mus musculus)
[4] = system: Estrogen receptor (Mus musculus); assay: Relative binding affinity calculated as the ratio of molar concentration of E2 and the triarylpropenones (TAP's) required to decrease [3H]E2 binding by 50%.
[5] = target: T1, Estrogen receptor (Mus musculus); assay: Uterotrophic activity as uterine weight gain in immature mice without E2 (number of animals); type: functional, tissue-based; details: Uterus
Summary of the method: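 Uterotrophic test in immature female Swiss mice, 21-23 days old, 8-12 g. Dosing was 100 μg/animal s.c. in propylene glycol-0.9% saline (1:1) on three consecutive days, and controls got vehicle alone. Uteri were weighed at autopsy 24 h after the last injection. Group sizes are given per compound.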

[6] = target: T2, Estrogen receptor (Rattus norvegicus) (UniProt P06211+Q62986); assay: Uterotrophic activity as uterine weight gain in rats with concomitant E2 treatment; type: functional, tissue-based; details: Uterus
Summary of the method: (§2)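 Immature female Charles Foster rats, 21-23 days old, 25-40 g, were dosed s.c. at 0.5-1000 μg/rat in propylene glycol-0.9% saline (1:1) for 3 consecutive days. Rats were given the compound either alone or with 1 μg E2 at another site. Uterine weight was measured 24 h after the last injection and reported as mean ± SD of at least six animals.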

[7] = target: T2, Estrogen receptor (Rattus norvegicus); assay: Uterotrophic activity as uterine weight gain without E2 in rats; type: functional, tissue-based; details: Uterus; summary of the method: as §2

T1 sequence (O08537 whole entry, looked up): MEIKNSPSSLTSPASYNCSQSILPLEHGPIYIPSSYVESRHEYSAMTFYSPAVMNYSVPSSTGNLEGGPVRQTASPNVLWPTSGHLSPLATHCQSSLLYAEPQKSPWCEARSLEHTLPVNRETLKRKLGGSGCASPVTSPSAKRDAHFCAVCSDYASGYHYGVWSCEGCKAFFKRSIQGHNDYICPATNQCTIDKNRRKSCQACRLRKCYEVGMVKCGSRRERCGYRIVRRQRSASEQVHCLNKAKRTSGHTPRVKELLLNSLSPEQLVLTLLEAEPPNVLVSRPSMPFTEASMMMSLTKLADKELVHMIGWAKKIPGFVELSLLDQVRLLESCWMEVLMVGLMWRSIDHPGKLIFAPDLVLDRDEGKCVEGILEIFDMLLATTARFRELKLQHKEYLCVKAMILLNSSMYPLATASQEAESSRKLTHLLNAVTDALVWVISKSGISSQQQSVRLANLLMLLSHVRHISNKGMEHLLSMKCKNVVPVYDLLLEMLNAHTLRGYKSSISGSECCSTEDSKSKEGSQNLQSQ
T1 sequence (P19785 whole entry, looked up): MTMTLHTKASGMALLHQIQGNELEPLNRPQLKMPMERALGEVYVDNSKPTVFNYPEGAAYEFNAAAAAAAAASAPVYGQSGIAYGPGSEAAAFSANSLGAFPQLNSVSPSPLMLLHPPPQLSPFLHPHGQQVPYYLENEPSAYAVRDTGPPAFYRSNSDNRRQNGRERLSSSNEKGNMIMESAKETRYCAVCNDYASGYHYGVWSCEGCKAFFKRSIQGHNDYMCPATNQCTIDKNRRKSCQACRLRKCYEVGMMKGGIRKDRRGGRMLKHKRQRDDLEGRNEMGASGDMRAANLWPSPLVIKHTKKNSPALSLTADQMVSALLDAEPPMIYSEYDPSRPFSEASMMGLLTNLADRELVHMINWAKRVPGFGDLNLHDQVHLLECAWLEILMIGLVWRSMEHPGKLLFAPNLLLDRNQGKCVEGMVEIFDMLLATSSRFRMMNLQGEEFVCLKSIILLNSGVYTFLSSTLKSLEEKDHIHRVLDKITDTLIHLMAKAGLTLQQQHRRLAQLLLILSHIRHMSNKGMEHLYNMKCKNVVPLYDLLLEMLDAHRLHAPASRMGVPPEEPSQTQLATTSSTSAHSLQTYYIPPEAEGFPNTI

O=C(/C(=C/c1ccccc1)c1ccc(O)cc1)c1ccccc1
inhibition [1]: 36% | Uterine weight [2]: 18.4 mg | Uterine weight [3]: 2.9 mg | RBA [4]: 0.28

COc1ccc(/C=C(/C(=O)c2ccccc2)c2ccccc2)cc1
inhibition [1]: 42% | Uterine weight [2]: 17.3 mg | Uterine weight [3]: 4.3 mg | RBA [4]: 0.09

O=C(/C(=C\c1ccccc1)c1ccccc1)c1ccc(OCCN2CCCC2)cc1
RBA [4]: 0.002

O=C(/C(=C\c1ccc(O)cc1)c1ccccc1)c1ccc(O)cc1
inhibition [1]: 16% | Uterine weight [2]: 22.3 mg | Uterine weight [3]: 3.4 mg | RBA [4]: 0.4

COc1ccc(/C(=C\c2ccccc2)C(=O)c2ccccc2)cc1
inhibition [1]: 36% | Uterine weight [2]: 18.5 mg | Uterine weight [3]: 4.7 mg | RBA [4]: 0.02

O=C(/C(=C/c1ccc(O)cc1)c1ccc(O)cc1)c1ccccc1
inhibition [1]: 44% | Uterine weight [2]: 16.9 mg | Uterine weight [3]: 5.5 mg | RBA [4]: 0.57

O=C(/C(=C/c1ccccc1)c1ccccc1)c1ccc(OCCN2CCCC2)cc1
RBA [4]: 0.025

CC(=O)Oc1ccc(/C(=C/c2ccccc2)C(=O)c2ccccc2)cc1
inhibition [1]: 39% | Uterine weight [2]: 17.8 mg | Uterine weight [3]: 4.5 mg | RBA [4]: 0.24

O=C(/C(=C\c1ccccc1)c1ccccc1)c1ccc(O)cc1
inhibition [1]: 60% | Uterine weight [2]: 13.6 mg | Uterine weight [3]: 3.2 mg | RBA [4]: < 0.001

O=C(/C(=C/c1ccccc1)c1ccccc1)c1ccc(O)cc1
inhibition [1]: 36% | Uterine weight [2]: 18.5 mg | Uterine weight [5]: 9.7 mg | RBA [4]: 2.02

CC(=O)Oc1ccc(/C=C(/C(=O)c2ccc(OC(C)=O)cc2)c2ccccc2)cc1
inhibition [1]: 58% | Uterine weight [2]: 14 mg | Uterine weight [3]: 14 mg | RBA [4]: 1.02

O=C(/C(=C\c1ccccc1)c1ccccc1)c1ccccc1
inhibition [1]: 51% | Uterine weight [2]: 15.3 mg | Uterine weight [3]: 3 mg | RBA [4]: < 0.001

O=C(/C(=C/c1ccc(O)cc1)c1ccc(O)cc1)c1ccc(O)cc1
inhibition [1]: 69% | Uterine weight [6]: 53.6 mg [middle of 5 runs] | Uterine weight [7]: 20.5 mg [middle of 5 runs] | Uterine weight [3]: 4.4 mg and 12 mg | RBA [4]: 0.55

COc1ccc(C(=O)/C(=C/c2ccccc2)c2ccccc2)cc1
inhibition [1]: 27% | Uterine weight [2]: 20.2 mg | Uterine weight [3]: 5 mg | RBA [4]: < 0.001

COc1ccc(/C=C(\C(=O)c2ccccc2)c2ccccc2)cc1
inhibition [1]: 52% | Uterine weight [2]: 15.3 mg | Uterine weight [3]: 4.6 mg | RBA [4]: < 0.001

O=C(/C(=C/c1ccc(O)cc1)c1ccccc1)c1ccccc1
inhibition [1]: 58% | Uterine weight [2]: 14 mg | Uterine weight [3]: 5 mg | RBA [4]: 0.22

O=C(/C(=C/c1ccccc1)c1ccc(O)cc1)c1ccc(O)cc1
inhibition [1]: 18% | Uterine weight [2]: 21.9 mg | Uterine weight [3]: 6.8 mg | RBA [4]: 0.37

CC(=O)Oc1ccc(/C(=C\c2ccccc2)C(=O)c2ccccc2)cc1
inhibition [1]: 20% | Uterine weight [2]: 21.5 mg | Uterine weight [3]: 4.2 mg | RBA [4]: 0.28

CC(=O)Oc1ccc(/C=C(/C(=O)c2ccccc2)c2ccccc2)cc1
inhibition [1]: 42% | Uterine weight [2]: 17.3 mg | Uterine weight [3]: 5.9 mg | RBA [4]: 0.42

COc1ccc(/C(=C/c2ccccc2)C(=O)c2ccccc2)cc1
inhibition [1]: 52% | Uterine weight [2]: 15.3 mg | Uterine weight [3]: 3.5 mg | RBA [4]: < 0.001

O=C(/C(=C\c1ccccc1)c1ccc(O)cc1)c1ccc(O)cc1
inhibition [1]: 55% | Uterine weight [2]: 14.7 mg | Uterine weight [3]: 4.1 mg | RBA [4]: 4.75

O=C(/C(=C/c1ccccc1)c1ccccc1)c1ccccc1
inhibition [1]: 51% | Uterine weight [2]: 15.4 mg | Uterine weight [3]: 4.4 mg | RBA [4]: 0.012

COc1ccc(C(=O)/C(=C\c2ccccc2)c2ccccc2)cc1
inhibition [1]: 48% | Uterine weight [2]: 16 mg | Uterine weight [3]: 4.8 mg | RBA [4]: < 0.001

O=C(/C(=C\c1ccc(O)cc1)c1ccc(O)cc1)c1ccccc1
inhibition [1]: 47% | Uterine weight [2]: 16.5 mg | Uterine weight [3]: 5.6 mg | RBA [4]: 0.48

From ChEMBL document CHEMBL1122978, “Structure-activity relationship of estrogens: receptor affinity and estrogen antagonist activity of certain (E)- and (Z)-1,2,3-triaryl-2-propen-1-ones” (J Med Chem, 1985)
